Laboratory results from ChEMBL document CHEMBL1156225, “Ircinialactams: subunit-selective glycine receptor modulators from Australian sponges of the family Irciniidae” (Bioorg Med Chem, 2010).
The source made the active and inactive calls. The calls are words filed in the database; no cut-off is given here.

Key:
Type in all cases: functional, cell-based
[1] = molecular target: T1, Glycine receptor subunit alpha-1 (Homo sapiens, UniProt P23415); test: Agonist activity at human recombinant alpha 1 GlyR expressed in HEK293 cells assessed as potentiation of glycine current by whole cell patch clamp assay
T1 sequence (P23415 whole entry): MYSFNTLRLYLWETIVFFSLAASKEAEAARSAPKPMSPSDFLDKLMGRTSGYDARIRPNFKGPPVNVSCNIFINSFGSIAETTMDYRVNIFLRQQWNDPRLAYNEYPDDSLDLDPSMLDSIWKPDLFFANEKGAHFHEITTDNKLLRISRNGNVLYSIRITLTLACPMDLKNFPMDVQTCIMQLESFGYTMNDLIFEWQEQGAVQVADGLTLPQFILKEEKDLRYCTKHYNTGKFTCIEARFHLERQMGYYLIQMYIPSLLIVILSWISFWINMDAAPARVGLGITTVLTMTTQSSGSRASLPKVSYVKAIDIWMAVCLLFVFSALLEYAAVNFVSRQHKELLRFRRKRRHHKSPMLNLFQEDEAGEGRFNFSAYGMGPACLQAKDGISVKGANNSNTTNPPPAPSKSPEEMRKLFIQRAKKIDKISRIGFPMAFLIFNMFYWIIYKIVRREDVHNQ

[2] = molecular target: T2, Glycine receptor subunit alpha-3 (Homo sapiens, UniProt O75311); test: Agonist activity at human recombinant alpha 3 GlyR expressed in HEK293 cells assessed as potentiation of glycine current by whole cell patch clamp assay
T2 sequence (O75311 whole entry): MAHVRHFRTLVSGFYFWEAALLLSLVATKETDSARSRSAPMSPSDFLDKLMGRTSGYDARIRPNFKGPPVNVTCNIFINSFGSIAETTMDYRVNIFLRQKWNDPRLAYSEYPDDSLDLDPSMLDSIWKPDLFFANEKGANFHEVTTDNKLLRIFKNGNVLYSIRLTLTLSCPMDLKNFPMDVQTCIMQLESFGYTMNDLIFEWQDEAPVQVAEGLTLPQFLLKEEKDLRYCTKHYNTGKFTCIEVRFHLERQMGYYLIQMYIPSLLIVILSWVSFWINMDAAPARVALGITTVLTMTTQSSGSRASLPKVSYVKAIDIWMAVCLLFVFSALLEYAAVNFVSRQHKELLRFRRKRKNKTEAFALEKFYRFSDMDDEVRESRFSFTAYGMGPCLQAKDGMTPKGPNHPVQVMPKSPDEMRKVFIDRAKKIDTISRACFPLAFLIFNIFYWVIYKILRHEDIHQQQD

[3] = molecular target: T1, Glycine receptor subunit alpha-1; test: (§1) Antagonist activity at human recombinant alpha 1 GlyR expressed in HEK293 cells assessed as inhibition of glycine current influx by whole cell patch clamp assay
[4] = molecular target: T2, Glycine receptor subunit alpha-3; test: Antagonist activity at human recombinant alpha 3 GlyR expressed in HEK293 cells assessed as inhibition of glycine current influx by whole cell patch clamp assay
[5] = molecular target: T3, Glycine receptor subunit alpha-1 (Homo sapiens) (UniProt P23415); test: Agonist activity at human recombinant alpha 1 GlyR expressed in HEK293 cells assessed as potentiation of glycine current at 1 to 10 uM by whole cell patch clamp assay
T3 sequence (whole entry): T1 sequence (P23415 whole entry)

[6] = molecular target: T3, Glycine receptor subunit alpha-1 (Homo sapiens); test: Agonist activity at human recombinant alpha 1 GlyR expressed in HEK293 cells assessed as potentiation of glycine current at 100 uM by whole cell patch clamp assay relative to EC20 glycine maximum response
[7] = molecular target: T4, Glycine receptor subunit alpha-2 (Homo sapiens) (UniProt P23416); test: Antagonist activity at human recombinant alpha 2 GlyR expressed in HEK293 cells assessed as inhibition of glycine current influx at 10 uM by whole cell patch clamp assay
T4 sequence (whole entry): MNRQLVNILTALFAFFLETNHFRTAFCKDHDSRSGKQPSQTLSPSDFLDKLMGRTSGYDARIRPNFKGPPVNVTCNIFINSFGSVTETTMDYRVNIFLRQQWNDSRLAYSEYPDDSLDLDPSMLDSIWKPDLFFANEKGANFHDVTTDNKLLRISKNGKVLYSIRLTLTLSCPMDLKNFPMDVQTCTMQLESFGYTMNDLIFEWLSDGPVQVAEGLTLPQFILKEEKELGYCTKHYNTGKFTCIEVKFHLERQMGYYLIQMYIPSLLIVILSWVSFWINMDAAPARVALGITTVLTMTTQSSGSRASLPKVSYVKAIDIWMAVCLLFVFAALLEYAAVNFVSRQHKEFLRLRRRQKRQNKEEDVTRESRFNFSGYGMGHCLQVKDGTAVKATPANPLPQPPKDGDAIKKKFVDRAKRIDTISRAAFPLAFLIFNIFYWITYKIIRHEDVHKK

[8] = molecular target: T3, Glycine receptor subunit alpha-1 (Homo sapiens); test: Antagonist activity at human recombinant alpha 1 GlyR expressed in HEK293 cells assessed as inhibition of glycine current influx up to 30 uM by whole cell patch clamp assay
[9] = molecular target: T3, Glycine receptor subunit alpha-1 (Homo sapiens); test: Agonist activity at human recombinant alpha 1 GlyR expressed in HEK293 cells assessed as potentiation of glycine current up to 100 uM by whole cell patch clamp assay
[10] = molecular target: T3, Glycine receptor subunit alpha-1 (Homo sapiens); test: as §1
[11] = molecular target: T4, Glycine receptor subunit alpha-2 (Homo sapiens); test: Antagonist activity at human recombinant alpha 2 GlyR expressed in HEK293 cells assessed as inhibition of glycine current influx by whole cell patch clamp assay
Summary of the method: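 HEK293 cells transiently expressing α2 GlyR, recorded by conventional whole-cell patch clamp. Current was activated with EC20 glycine (50 µM), and compound was applied at 10 µM together with glycine. Response is expressed as % of control glycine current, averaged from six cells.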

[12] = molecular target: T5, Glycine receptor subunit alpha-3 (Homo sapiens) (UniProt O75311); test: Agonist activity at human recombinant alpha 3 GlyR expressed in HEK293 cells assessed as potentiation of glycine current up to 100 uM by whole cell patch clamp assay
T5 sequence (whole entry): T2 sequence (O75311 whole entry)

[13] = molecular target: T5, Glycine receptor subunit alpha-3 (Homo sapiens); test: Agonist activity at human recombinant alpha 3 GlyR expressed in HEK293 cells assessed as potentiation of glycine current at 100 uM by whole cell patch clamp assay relative to EC20 glycine maximum response

Q: What does the source list for C/C(=C\CCC1=CCN(CC(=O)O)C1=O)CC/C=C(\C)CCC[C@H](C)CC(=O)O [IRCINIALACTAM C]?
A: EC50 ([1]; hek293): Not Active; EC50 [2]: Not Active; IC50 [3]: Not Active; IC50 ([4]; read-out: IC50): 30 µM

Q: What does the source list for CC1=C(O)/C(=C/[C@@H](C)CCC/C(C)=C/CC/C(C)=C/CCc2ccoc2)OC1=O?
A: EC50 ([1]; hek293): Not Active; EC50 [2]: Not Active; IC50 [3]: Not Active; IC50 ([4]; hek293): Not Active

Q: For CC(C)(C)C1(O)CC[S+]([O-])CC1 (stereo unspecified), which Activity [5] is on record?
A: 135%

Q: How did the EC50 ([1]; read-out: EC50) turn out when CC1=C(O)/C(=C/[C@@H](C)CCC/C(C)=C/CCC(C)(O)CCCc2ccoc2)OC1=O (stereo partly specified) was run?
A: 1.2 µM

Q: What about the Activity [6] of the same compound?
A: 215%

Q: And the EC50 [2]?
A: Not Active

Q: What about the IC50 [3] of the same compound?
A: Not Active

Q: What about the IC50 ([4]; read-out: IC50) of the same compound?
A: 7 µM

Q: What about the inhibition [7] of the same compound?
A: 87%

Q: What about the Activity [8] of the same compound?
A: Active

Q: How did the EC50 ([1]; hek293) turn out when CCOC(=O)C(O)(C[C@@H](C)CCC/C(C)=C/CC/C(C)=C/CCC1=CCN(CC(=O)O)C1=O)C(C)(O)C(=O)O (stereo partly specified) [IRCINIALACTAM D] was run?
A: Not Active

Q: And the EC50 [2]?
A: Not Active

Q: What about the IC50 [3] of the same compound?
A: Not Active

Q: What about the IC50 ([4]; read-out: IC50) of the same compound?
A: 30 µM

Q: With CC1=C(O)/C(=C/[C@@H](C)CCC/C(C)=C/CCC(C)(O)CCCC2=CCN(CC(=O)O)C2=O)OC1=O (stereo partly specified) [8-HYDROXYIRCINIALACTAM A] as the compound, how does the Activity [6] read?
A: 217%

Q: And the Activity [9]?
A: inactive

Q: What about the EC50 [2] of the same compound?
A: Not Active

Q: And the IC50 [3]?
A: Not Active

Q: What about the IC50 ([4]; hek293) of the same compound?
A: Not Active

Q: What does the source list for CCCCCCC(C)(C)c1cc(OC)c([C@H]2C=C(CO)[C@@H]3C[C@H]2C3(C)C)c(OC)c1?
A: Activity [10]: Active; Activity [11]: Active; Activity [8]: inactive

Q: Cc1c(C(=O)c2cccc3ccccc23)c2cccc3c2n1[C@H](CN1CCOCC1)CO3 was tested. Which Activity [10] did it give?
A: Active

Q: What about the Activity [11] of the same compound?
A: Active

Q: What about the Activity [8] of the same compound?
A: inactive

Q: Which Activity [10] does the source give for CCCCCCC(C)(C)c1cc(O)c2c(c1)OC(C)(C)[C@@H]1CC=C(CO)C[C@@H]21 here?
A: Active

Q: And the Activity [11]?
A: Active

Q: And the Activity [8]?
A: inactive

Q: CC1=C(O)/C(=C/[C@@H](C)CCC/C(C)=C/CC/C(C)=C/CCC2=CCN(CC(=O)O)C2=O)OC1=O [IRCINIALACTAM A] was tested. Which Activity [6] did it give?
A: 140%

Q: And the Activity [9]?
A: inactive

Q: What about the EC50 [2] of the same compound?
A: Not Active

Q: What about the IC50 [3] of the same compound?
A: Not Active

Q: And the IC50 ([4]; read-out: IC50)?
A: 30 µM

Q: CC1=C(O)/C(=C/C(C)/C=C/C=C(\C)CCCc2coc(Cc3ccoc3)c2)OC1=O (stereo unspecified) [COMETIN A] was tested. Which EC50 ([1]; hek293) did it give?
A: Not Active

Q: And the EC50 [2]?
A: Not Active

Q: What about the IC50 [3] of the same compound?
A: Not Active

Q: And the IC50 ([4]; hek293)?
A: Not Active

Q: What does the source list for CC1=C(O)/C(=C/[C@@H](C)CCC/C(C)=C/CCC(C)(O)CCCC2=CC(=O)N(CC(=O)O)C2)OC1=O (stereo partly specified) [8-HYDROXYIRCINIALACTAM B]?
A: EC50 ([1]; read-out: EC50): 0.5 µM; Activity [6]: 330%; Activity [12]: inactive; Activity [13]: 183%; IC50 [3]: Not Active; IC50 ([4]; hek293): Not Active

Q: Which results are given for CC1=C(O)/C(=C/C(C)/C=C/C=C(\C)CCCC(C)CCCc2ccoc2)OC1=O (stereo unspecified)?
A: EC50 ([1]; hek293): Not Active; EC50 [2]: Not Active; IC50 [3]: Not Active; IC50 ([4]; hek293): Not Active

Q: For CC1=C(O)/C(=C/[C@@H](C)CCC/C(C)=C\CC/C(C)=C/CCc2ccoc2)OC1=O, which EC50 ([1]; hek293) is on record?
A: Not Active

Q: What about the EC50 [2] of the same compound?
A: Not Active

Q: What about the IC50 [3] of the same compound?
A: Not Active

Q: What about the IC50 ([4]; hek293) of the same compound?
A: Not Active

Q: What does the source list for C/C(=C\CCC1=CCN(CC(=O)O)C1=O)CC/C=C(\C)CCC[C@@H](C)CC(=O)O?
A: EC50 ([1]; hek293): Not Active; EC50 [2]: Not Active; IC50 [3]: Not Active; IC50 ([4]; read-out: IC50): 30 µM
